Assay results taken from ChEMBL document CHEMBL4680104, “Structure-Based Optimization of Small-Molecule Inhibitors for the β-Catenin/B-Cell Lymphoma 9 Protein-Protein Interaction” (J Med Chem, 2018).

Tests used:
[1] = target: T1, beta-catenin-B-cell lymphoma 9 protein complex (Homo sapiens, UniProt P35222); experiment: Inhibition of protein interaction between beta-catenin (unknown origin)/BCL9 in human SW480 cells transfected with beta-catenin assessed as reduction in Wnt/beta-catenin transactivation incubated for 24 hrs by Wnt-responsive TOP-Flash luciferase reporter assay; assay type: cell-based
T1 sequence (P35222 whole entry): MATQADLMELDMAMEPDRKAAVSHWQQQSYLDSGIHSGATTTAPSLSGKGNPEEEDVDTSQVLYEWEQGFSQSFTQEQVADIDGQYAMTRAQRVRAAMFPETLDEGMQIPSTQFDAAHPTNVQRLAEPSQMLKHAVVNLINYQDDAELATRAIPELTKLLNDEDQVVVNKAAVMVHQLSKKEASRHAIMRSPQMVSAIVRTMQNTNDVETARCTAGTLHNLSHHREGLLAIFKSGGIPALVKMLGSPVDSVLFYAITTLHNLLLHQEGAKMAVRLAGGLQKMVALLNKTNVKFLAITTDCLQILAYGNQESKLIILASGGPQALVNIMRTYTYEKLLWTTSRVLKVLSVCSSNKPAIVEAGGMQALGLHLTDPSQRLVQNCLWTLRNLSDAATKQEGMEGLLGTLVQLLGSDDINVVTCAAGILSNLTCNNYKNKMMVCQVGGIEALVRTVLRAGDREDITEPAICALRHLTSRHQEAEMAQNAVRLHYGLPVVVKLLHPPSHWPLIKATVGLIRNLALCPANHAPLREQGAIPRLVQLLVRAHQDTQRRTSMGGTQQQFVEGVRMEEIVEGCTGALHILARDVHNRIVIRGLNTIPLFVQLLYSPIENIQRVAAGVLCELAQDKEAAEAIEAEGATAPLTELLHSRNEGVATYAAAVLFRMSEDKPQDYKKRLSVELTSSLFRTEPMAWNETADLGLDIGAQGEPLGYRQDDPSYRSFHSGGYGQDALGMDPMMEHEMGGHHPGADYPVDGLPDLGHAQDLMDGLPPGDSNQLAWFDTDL
T1 sequence (O00512 whole entry): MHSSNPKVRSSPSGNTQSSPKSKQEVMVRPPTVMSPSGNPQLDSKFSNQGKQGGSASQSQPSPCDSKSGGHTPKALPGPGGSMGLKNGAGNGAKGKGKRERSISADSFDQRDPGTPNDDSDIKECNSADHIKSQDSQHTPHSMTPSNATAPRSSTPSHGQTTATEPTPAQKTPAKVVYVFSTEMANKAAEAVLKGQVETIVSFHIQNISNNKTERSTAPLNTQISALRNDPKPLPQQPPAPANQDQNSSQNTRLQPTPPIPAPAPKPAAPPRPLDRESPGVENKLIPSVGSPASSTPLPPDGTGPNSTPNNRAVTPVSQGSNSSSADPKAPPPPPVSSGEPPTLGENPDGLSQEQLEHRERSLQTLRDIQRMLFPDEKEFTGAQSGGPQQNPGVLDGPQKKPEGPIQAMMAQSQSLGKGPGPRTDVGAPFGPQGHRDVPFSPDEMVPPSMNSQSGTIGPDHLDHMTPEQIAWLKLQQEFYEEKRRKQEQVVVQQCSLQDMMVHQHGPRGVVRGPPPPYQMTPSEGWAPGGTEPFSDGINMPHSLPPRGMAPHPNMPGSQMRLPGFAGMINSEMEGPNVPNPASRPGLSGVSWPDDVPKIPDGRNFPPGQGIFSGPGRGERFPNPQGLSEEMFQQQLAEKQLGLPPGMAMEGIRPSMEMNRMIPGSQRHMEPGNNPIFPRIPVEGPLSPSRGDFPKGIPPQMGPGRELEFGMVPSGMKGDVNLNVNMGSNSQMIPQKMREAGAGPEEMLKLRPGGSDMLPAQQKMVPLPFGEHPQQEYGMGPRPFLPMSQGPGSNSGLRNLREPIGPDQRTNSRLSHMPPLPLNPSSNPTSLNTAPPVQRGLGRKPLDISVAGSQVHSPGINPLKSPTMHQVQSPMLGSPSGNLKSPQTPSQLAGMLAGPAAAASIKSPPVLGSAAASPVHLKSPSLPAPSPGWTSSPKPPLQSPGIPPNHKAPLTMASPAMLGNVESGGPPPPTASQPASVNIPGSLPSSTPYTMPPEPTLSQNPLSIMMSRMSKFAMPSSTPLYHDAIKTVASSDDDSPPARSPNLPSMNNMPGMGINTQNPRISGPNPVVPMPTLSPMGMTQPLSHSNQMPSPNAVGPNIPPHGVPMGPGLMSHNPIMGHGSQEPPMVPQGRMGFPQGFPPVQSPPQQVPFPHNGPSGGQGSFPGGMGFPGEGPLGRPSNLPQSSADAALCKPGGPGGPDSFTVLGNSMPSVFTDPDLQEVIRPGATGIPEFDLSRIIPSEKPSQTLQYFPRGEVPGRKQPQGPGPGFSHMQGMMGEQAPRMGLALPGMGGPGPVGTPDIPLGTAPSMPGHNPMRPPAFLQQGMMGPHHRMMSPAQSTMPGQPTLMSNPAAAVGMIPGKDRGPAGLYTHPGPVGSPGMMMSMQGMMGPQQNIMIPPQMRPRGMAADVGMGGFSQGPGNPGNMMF

[2] = Effect on HPRT mRNA expression in human SW480 cells at 4 uM incubated for 24 hrs by qPCR analysis relative to control; assay type: ADME, cell-based; details: read-out: FC
Method in brief: (§1)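 SW480 cells at 1 × 10^6/mL were treated with inhibitor for 24 h. Total RNA was extracted with TRIzol and cDNA made by first-strand synthesis. SYBR green qPCR used human HPRT primers, with CT values normalised to GAPDH as internal reference. Performed in triplicate.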

[3] = Effect on HPRT mRNA expression in human SW480 cells at 2 uM incubated for 24 hrs by qPCR analysis relative to control; assay type: ADME, cell-based; details: read-out: FC; method in brief: as §1
[4] = target: T2, beta-catenin-B-cell lymphoma 9 protein complex (Homo sapiens) (UniProt P35222+O00512); experiment: Inhibition of protein interaction between beta-catenin /BCL9 in human SW480 cells assessed as reduction in Wnt target genes by measuring cyclin D1 mRNA expression incubated for 24 hrs by qPCR analysis; assay type: cell-based
Method in brief: (§2)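 SW480 cells at 1 × 10^6/mL were treated with a range of inhibitor concentrations for 24 h. Total RNA was extracted with TRIzol and reverse-transcribed to cDNA. SYBR Green qPCR was run for Axin2, LEF1 and cyclin D1, with HPRT as a non-target housekeeping gene. CT values were normalized to GAPDH. Triplicate.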

[5] = target: T2, beta-catenin-B-cell lymphoma 9 protein complex (Homo sapiens); experiment: Inhibition of protein interaction between beta-catenin /BCL9 in human SW480 cells assessed as reduction in Wnt target genes by measuring Axin2 mRNA expression incubated for 24 hrs by qPCR analysis; assay type: cell-based; method in brief: as §2
[6] = target: T2, beta-catenin-B-cell lymphoma 9 protein complex (Homo sapiens); experiment: Inhibition of protein interaction between beta-catenin /BCL9 in human SW480 cells assessed as reduction in Wnt target genes by measuring LEF1 mRNA expression incubated for 24 hrs by qPCR analysis; assay type: cell-based; method in brief: as §2
[7] = Inhibition of protein interaction between beta-catenin K181A mutant (unknown origin)/N-terminal biotinylated human BCL9 ( 350 to 375 residues) incubated for 1 hr by Alpha-screen competitive inhibition assay
[8] = Inhibition of protein interaction between beta-catenin D145A mutant (unknown origin)/N-terminal biotinylated human BCL9 ( 350 to 375 residues) incubated for 1 hr by Alpha-screen competitive inhibition assay

SMILES | IC50 [1] [µM] | fold induction at 4 µM [2] | fold induction at 2 µM [3] | inhibition [4] | inhibition [5] | inhibition [6] | Ki [7] [nM] | Ki [8] [µM]
Cc1cc(F)ccc1-c1cc(NC(=O)c2ccc(O[C@H]3CCNC3)c(-c3ccc(F)c(F)c3)c2)ccc1O[C@H]1CCNC1.Cl.Cl | 2 | 0.136 | 0.166 | – | – | – | – | –
Cl.Cl.O=C(Nc1ccc(O[C@H]2CCNC2)c(-c2ccc(F)cc2)c1)c1ccc(O[C@H]2CCNC2)c(-c2ccc(F)c(F)c2)c1 | 2.9 | – | – | Dose-dependent effect | Dose-dependent effect | Dose-dependent effect | – | –
Cl.Cl.O=C(Nc1ccc(O[C@H]2CCNC2)c(-c2ccc(F)cc2)c1)c1cnc(O[C@H]2CCNC2)c(-c2ccc(F)c(F)c2)c1 | 5.9 | – | – | – | – | – | – | –
Cl.Cl.O=C(Nc1ccc(O[C@@H]2CCNC2)c(-c2cccc(-c3nn[nH]n3)c2)c1)c1ccc(O[C@H]2CCNC2)c(-c2ccc(F)c(F)c2)c1 | 25 | – | – | Dose-dependent effect | Dose-dependent effect | Dose-dependent effect | 4100 | 3
Cl.Cl.O=C(Nc1ccc(O[C@H]2CCNC2)c(-c2ccc(F)cc2)c1)c1ccc(O[C@H]2CCNC2)c(C2CCC(C(F)(F)F)CC2)c1 (some centres undefined) | 10 | – | – | – | – | – | – | –
Cl.Cl.O=C(Nc1ccc(O[C@H]2CCNC2)c(-c2ccc(F)cc2)c1)c1ccc(O[C@H]2CCNC2)c(-c2ccc3ccsc3c2)c1 | 1.2 | 1.04 | 1.21 | Dose-dependent effect | Dose-dependent effect | Dose-dependent effect | 1700 | 4.2
Cl.Cl.O=C(Nc1ccc(O[C@H]2CCNC2)c(-c2ccc(F)cc2)c1)c1ccc(O[C@H]2CCNC2)c(-c2ccc3cc(F)ccc3c2)c1 | 12 | – | – | – | – | – | – | –
